Non-standard residues stand in square brackets, D forms with d. Residues, ends and D or L forms follow the SMILES beside them. Bip = N[C@@H](Cc1ccc(-c2ccccc2)cc1)C(=O)O
Tests used:
[1] = Negative-stain TEM of self-assembled nanoribbon morphology; type: physicochemical; conditions: 0.2 mM peptide, 5% HFIP/water, average of at least 100 measurements; for Nanoribbon width: pH 3–4, room temperature
In short: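 Peptide, quantified by HPLC peak area against amino-acid-analysis-calibrated curves, dissolved in HFIP and diluted with water to 0.2 mM (5% HFIP, pH 3–4 from residual TFA). Vortexed 1 min, sonicated 5 min. Assembled sample applied to carbon-coated copper grids for 30 s, blotted, stained 2 min with 5% uranyl acetate, and water-washed. Imaged at 80 kV. Dimensions averaged over ≥100 distinct fibrils.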

[2] = Self-assembly kinetics by circular dichroism over 24 h; type: physicochemical; conditions: CD at 0, 1, 2, 4, 12, 24 h; 0.2 mM peptide, 5% HFIP/water, 25°C
In short: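 Lyophilized peptide, quantified by 215-nm HPLC calibration tied to amino acid analysis, was dissolved in HFIP, then water was added (pH 3–4 from residual TFA). Solutions were vortexed for 1 min and sonicated for 5 min. Spectra were scanned from 260 to 190 nm in a 0.1-mm quartz cell with 1.0-nm step, 1.0-nm bandwidth and 3 s per step, starting immediately after preparation.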

[3] = amino acid; glycine defined as 0; higher π = more hydrophobic; cited from earlier work

Nanoribbon width [1]	Helical pitch ([1]; left-handed helical nanoribbons)	SMILES	evolution of CD signal over 24 h (self-assembly kinetics) [2]	partition coefficient (π) between octanol and water relative to glycine [3]
8.8 ± 0.8 nm	19.1 ± 1.3 nm	CC(=O)N[C@@H](Cc1ccccc1)C(=O)N[C@@H](CCCCN)C(=O)N[C@@H](Cc1ccccc1)C(=O)N[C@@H](CCC(=O)O)C(=O)N[C@@H](Cc1ccccc1)C(=O)N[C@@H](CCCCN)C(=O)N[C@@H](Cc1ccccc1)C(=O)N[C@@H](CCC(=O)O)C(N)=O [Peptide 1, Ac‐(FKFE)2‐NH2]		
5.5 ± 0.9 nm		CC(=O)N[C@@H](Cc1ccc(-c2ccccc2)cc1)C(=O)N[C@@H](CCCCN)C(=O)N[C@@H](Cc1ccc(-c2ccccc2)cc1)C(=O)N[C@@H](CCC(=O)O)C(=O)N[C@@H](Cc1ccc(-c2ccccc2)cc1)C(=O)N[C@@H](CCCCN)C(=O)N[C@@H](Cc1ccc(-c2ccccc2)cc1)C(=O)N[C@@H](CCC(=O)O)C(N)=O [Peptide 6, Ac‐(BipKBipE)2‐NH2] (Ac-[Bip]K[Bip]E[Bip]K[Bip]E-NH2)	no effect on evolution of signal intensity over time	
		N[C@@H](CCc1ccccc1)C(=O)O [Hph, homophenylalanine]		2.10
		N[C@@H](Cc1c[nH]c2ccccc12)C(=O)O [Trp, tryptophan]		2.25
2.9 ± 0.5 nm		CC(=O)N[C@@H](Cc1ccc(-c2ccccc2)cc1)C(=O)N[C@@H](CCCCN)C(=O)N[C@@H](Cc1ccccc1)C(=O)N[C@@H](CCC(=O)O)C(=O)N[C@@H](Cc1ccccc1)C(=O)N[C@@H](CCCCN)C(=O)N[C@@H](Cc1ccccc1)C(=O)N[C@@H](CCC(=O)O)C(N)=O [Peptide 9, Ac‐BipKFEFKFE‐NH2] (Ac-[Bip]KFEFKFE-NH2)	intensified dramatically over 24 h	
		N[C@@H](Cc1ccccc1)C(=O)O [Phe, phenylalanine]		1.79
7.3 ± 1.6 nm		CC(=O)N[C@@H](Cc1c[nH]c2ccccc12)C(=O)N[C@@H](CCCCN)C(=O)N[C@@H](Cc1c[nH]c2ccccc12)C(=O)N[C@@H](CCC(=O)O)C(=O)N[C@@H](Cc1c[nH]c2ccccc12)C(=O)N[C@@H](CCCCN)C(=O)N[C@@H](Cc1c[nH]c2ccccc12)C(=O)N[C@@H](CCC(=O)O)C(N)=O [Peptide 3, Ac‐(WKWE)2‐NH2] (Ac-WKWEWKWE-NH2)	occurring over 24 h	

Reference: PMC8349901 (Journal of Peptide Science, 2021)
